NPY Y1 blocker = antagonists of human neuropeptide Y receptor Y1. P25929. HEK293-CNG Y1 cells, membrane potential fluorescence; NPY at EC95, then isoproterenol. inhibition, % at 3.6 µM. 200,000 tested, 1% active;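 active = inhibition above the campaign mean inhibition of all tested compounds plus 3 SD, cut at about 20% in these data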
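Assay system: HEK293 cells with Y1 receptor plus CNG channel | Probe or stimulus: NPY (25 nM), isoproterenol (1 µM), Ro 20-1724 (25 µM) | Timing: Compound incubation 1 h at room temperature, readout 45 min post-stimulation | Measured by: Membrane-potential fluorescent dye readout | Benchmarks: High control isoproterenol alone, low control NPY with isoproterenol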
S1P4 ag = human S1P4 receptor agonism; O95977; S1P4-expressing cell line, agonist reporter assay; activation, % at 4.98 µM; 220,000 tested, 0.35% active; in the data active = activation above about 11%
Target sequence (O95977 whole entry, looked up): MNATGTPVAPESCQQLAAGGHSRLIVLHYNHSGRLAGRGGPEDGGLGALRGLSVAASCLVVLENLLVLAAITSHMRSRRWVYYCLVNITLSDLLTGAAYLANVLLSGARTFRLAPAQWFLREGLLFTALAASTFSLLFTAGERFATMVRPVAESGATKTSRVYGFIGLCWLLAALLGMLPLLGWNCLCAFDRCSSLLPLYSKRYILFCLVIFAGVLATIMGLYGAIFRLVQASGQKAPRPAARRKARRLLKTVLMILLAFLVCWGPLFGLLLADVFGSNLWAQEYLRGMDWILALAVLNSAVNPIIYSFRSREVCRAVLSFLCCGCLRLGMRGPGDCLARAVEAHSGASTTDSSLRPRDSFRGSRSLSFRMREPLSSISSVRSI
NPY-Y1 PAM-ag = human NPY-Y1 potentiation or agonism, primary screen | P25929 | NPY-Y1 expressing cells, potentiator/agonist activation | activation, % at 3.6 µM | 220,000 tested, 0.37% active; in the data active = activation above about 33%, passing the limit was not always enough;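 also: cells stimulated with NPY at EC10 then isoproterenol at EC100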
NPY2 pot ag = human NPY-Y2 potentiation or agonism, primary screen; P49146; cells expressing NPY-Y2, potentiator/agonist read-out; activation, % at 3.6 µM; 220,000 tested, 0.45% active; AID 1359; in the data active = activation above about 27%;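 also: cells stimulated with NPY near EC25 plus isoproterenol at EC100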
NPY-Y2 antag = NPY-Y2 (human) receptor antagonism | AID 793 | 140,000 tested, 0.99% active | inhibition, % at 2.7 µM | P49146 | NPY-Y2 expressing cells, antagonist mode; in the data active = inhibition above about 17%
S1P4 antagonist = antagonists of human S1P4 receptor. S1P4-expressing cells, antagonist mode, reporter read-out. inhibition, % at 4.98 µM. AID 1510. O95977. 220,000 tested, 0.26% active; in the data active = inhibition above about 29%
NPY1 antag ctr = counter-screen for NPY-Y2 antagonists: human NPY-Y1 antagonism; shares compounds with NPY-Y2 antag; cell-based NPY-Y1 antagonism counterscreen; inhibition, % at 3.6 µM; 710 tested, 19% active; in the data active = inhibition above about 20%;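 also: cells challenged with NPY then isoproterenol with cAMP sensed through a CNG channel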
NPY2 antag conf = human NPY-Y2 antagonism, confirmation | shares compounds with NPY-Y2 antag | HEK293 NPY-Y2 CNG channel, membrane potential fluorescence | inhibition, % at 2.8 µM | 710 tested, 32% active | AID 1257;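 active = mean inhibition of triplicate wells above the hit cutoff set in the primary screen, cut at about 17% in these data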
Each line names hits and unclear results; the compound was inactive in the other large screens (follow-up assays come after a bar, where shown). The list is not random: actives were taken first. Their share in the collection is about 2.4%.

COC(=O)c1ccccc1C(=O)N1CCCC(CCC(=O)NCc2ccc(F)c(F)c2)C1 (centres undefined)	none (no result: NPY-Y2 antag)
N=c1c2c(-c3ccccc3)c(-c3ccccc3)oc2ncn1CCN1CCOCC1	none
O=C(OCC(=O)N1CCc2ccccc2C1)c1cccc([N+](=O)[O-])c1	none
OC(CCN1CCCCC1)(c1ccccc1)C1CCCCC1 (centres undefined)	NPY-Y2 antag 20 | NPY1 antag ctr inactive | NPY2 antag conf inactive
Cc1ccc(N(C)S(=O)(=O)c2cccc(C(=O)Nc3nc4ccccc4[nH]3)c2)cc1	NPY-Y2 antag 23 | NPY1 antag ctr 42 | NPY2 antag conf 20
Cc1ccc(OCCNC(=O)/C=C/c2ccc([N+](=O)[O-])cc2)cc1C	NPY-Y2 antag 17.9 | NPY1 antag ctr inactive | NPY2 antag conf inactive
CC(C)NC(=O)CSc1nnc(-c2ccc3ncccc3c2)n1C	none (no result: NPY Y1 blocker, NPY-Y2 antag)
CCC(C)(C)n1nnnc1C(c1ccc(C)cc1)N(Cc1ccco1)Cc1cccs1 (centres undefined)	NPY-Y2 antag 22 | NPY1 antag ctr inactive | NPY2 antag conf inactive
COc1cc(/C=C2\SC(=Nc3c(C)n(C)n(-c4ccccc4)c3=O)NC2=O)ccc1O	NPY Y1 blocker 20.1, NPY-Y2 antag 30.7 | NPY1 antag ctr 48.3 | NPY2 antag conf 74.2
O=C1c2ccccc2NC(c2ccc(Cl)cc2Cl)N1Cc1ccccc1 (centres undefined)	NPY-Y2 antag 27.7 | NPY1 antag ctr inactive | NPY2 antag conf inactive
CCOC(=O)c1cc2c(=O)n3ccccc3nc2n(CC2CCCO2)c1=NC(=O)/C=C/c1ccccc1 (centres undefined)	none (no result: NPY-Y2 antag)
Nc1ccc2c(c1)C(=O)C(=O)c1ccccc1-2	NPY-Y2 antag 48 | NPY1 antag ctr inactive | NPY2 antag conf 35
CCc1nc2ccccc2c(C(=O)OCc2nnc(-c3ccccc3)o2)c1C	NPY-Y2 antag 18 | NPY1 antag ctr 26 | NPY2 antag conf 25
CCCCN1C2=NCCCN2c2cc(C)c(C)cc21	NPY-Y2 antag 21.7 | NPY1 antag ctr inactive | NPY2 antag conf inactive
COc1ccccc1OCCCCN1CCN(C(c2ccccc2)c2ccccc2)CC1	NPY-Y2 antag 20.4 | NPY1 antag ctr inactive | NPY2 antag conf 25.1
Cn1c2ccccc2c(=O)c2c(=O)n(Cc3ccco3)c(-c3ccc(C(C)(C)C)cc3)nc21	none (no result: NPY Y1 blocker, NPY-Y2 antag)
Cc1ccc(C(C(=O)NC2CCCC2)N(C(=O)Cc2cccs2)c2ccc(C)c(C)c2)o1 (centres undefined)	NPY-Y2 antag 23.8 | NPY1 antag ctr inactive | NPY2 antag conf inactive
Cc1cc(N2CCN(C)CC2)ccc1NC(=O)c1c2c(nc3ccccc13)CCN(Cc1ccccc1)C2	none (no result: NPY-Y2 antag)
[O-]/C(=C(\C(=S)Nc1ccc(SC(F)F)cc1)[n+]1cccc(CO)c1)c1ccc(Cl)s1	none (no result: NPY-Y2 antag)
CC1CCN(c2nc(Cl)nc(Nc3ccc([N+](=O)[O-])cc3)n2)CC1	none
O=C1C2CC=C(Cl)CC2C(=O)N1CC1Cc2ccccc2CO1 (centres undefined)	NPY-Y2 antag 28.2 | NPY1 antag ctr inactive | NPY2 antag conf 23.1
O=C(/C=C/c1cccc2ccccc12)c1ccncc1	NPY-Y2 antag 20 | NPY1 antag ctr inactive | NPY2 antag conf 19
Cc1ccc(Nc2ccccc2)cc1	none
NNC(=O)Cn1c(SCc2ccccc2)nc2ccccc21	NPY-Y2 antag 22 | NPY1 antag ctr inactive | NPY2 antag conf inactive
Cc1ccc2cc3c(N)c4c(C)ccc(C)c4nc3nc2c1	none (no result: NPY-Y2 antag)
CCOc1ccc(C(=O)Nc2cc(C)on2)cc1OCC	none
COc1ccc(-c2cc(C(=O)Nc3c(Cl)cc(Cl)cc3Cl)c3ccccc3n2)cc1OC	NPY-Y2 antag 78.5 | NPY1 antag ctr 152.4 | NPY2 antag conf 195.4
Cc1sc2nc(CN3CCOCC3)[nH]c(=S)c2c1C	none (no result: NPY-Y2 antag)
CC1CN(c2nc3ccccc3cc2-c2ccccc2)CC(C)O1 (centres undefined)	none (no result: NPY-Y2 antag)
O=C(NC1CCCCCC1)c1c2c(nc3ccccc13)CCN(Cc1ccccc1)C2	NPY-Y2 antag 55.8 | NPY1 antag ctr 81.1 | NPY2 antag conf 67.0
CC1CCCCC1NC(=O)Cn1cnc2ccccc2c1=O (centres undefined)	none
CCCc1cc(-c2n[nH]c(=S)n2C(C)c2ccccc2)cs1 (centres undefined)	NPY-Y2 antag 19.6 | NPY1 antag ctr inactive | NPY2 antag conf inactive
O=c1[nH]c(-c2ccccn2)nc2sc(-c3ccccc3)cc12	none (no result: NPY-Y2 antag)
O=C(NCc1cccnc1)C(=O)C1C(=O)Nc2ccccc21 (centres undefined)	none (no result: NPY Y1 blocker, NPY-Y2 antag)
CC(Sc1ccc(Cl)cc1)C(=O)Nc1ccccc1-c1ccccc1 (centres undefined)	NPY-Y2 antag 20 | NPY1 antag ctr inactive | NPY2 antag conf 25
COc1ccccc1C(=O)Nc1ccc(C(=O)O)cc1	none
CCOC(=O)c1c(NC(=O)CSC2=NN3CCCC(=O)N=C3S2)sc2c1CCCCC2	NPY-Y2 antag 19 | NPY1 antag ctr 25 | NPY2 antag conf 43
O=C(Nc1ccc([N+](=O)[O-])cc1)c1cc2ccccc2nc1Cl	none (no result: NPY Y1 blocker, NPY-Y2 antag)
Cc1cc(C)[n+]2[nH]c(N)c(N=Nc3ccccc3)c2n1	none (no result: NPY Y1 blocker, NPY-Y2 antag)
Cc1ccc2cccc(NC(=S)NC(=O)c3ccccc3)c2n1	NPY-Y2 antag 21.8 | NPY1 antag ctr 20.4 | NPY2 antag conf 42.7
O=C(CSc1nc2ccccc2c(=O)n1Cc1ccc(Cl)cc1)NCc1cccs1	none
CC(C)CCn1c(-c2nonc2N)nc2ccccc21	NPY-Y2 antag 18 | NPY1 antag ctr inactive | NPY2 antag conf inactive
CNC(=O)N(C1=NCCCCC1)c1ccc(Br)cc1	none
Cc1cccc(-c2noc(CN(C(=O)C(c3ccccc3)c3ccccc3)C(C)C)n2)c1	NPY-Y2 antag 17.4 | NPY1 antag ctr inactive | NPY2 antag conf inactive
O=C(NCc1ccc(Cl)cc1)C1CCN(S(=O)(=O)c2cc([N+](=O)[O-])ccc2Cl)CC1	none
CN(C(=O)c1ccc2c(c1)OCO2)C1(C(=O)NC2CCCC2)CCCCC1	none
CC(C)Oc1ccccc1C1Nc2ccccc2C(=O)N1c1ccc2c(c1)OCCO2 (centres undefined)	none
Cc1cccc(C)c1NC(=O)C1(N(Cc2ccco2)C(=O)c2ccccn2)CCCC1	none
CC(C)c1ccccc1NC(=O)COC(=O)c1c2c(nc3ccccc13)CCN(Cc1ccccc1)C2	NPY-Y2 antag 18.7 | NPY1 antag ctr inactive | NPY2 antag conf inactive
CCNS(=O)(=O)c1ccc(NC(=O)CC(C)c2ccccc2)cc1 (centres undefined)	none (no result: NPY-Y2 antag)
CC1(C)Cc2ccccc2-c2nnc(SCc3ccccc3)n21	NPY-Y2 antag 17.5 | NPY1 antag ctr inactive | NPY2 antag conf inactive

Source: PubChem BioAssay
